Calls of active or inactive are those of the source. The rule behind the calls is not given here.
What was measured:
[1] = target: T1, Glycogen synthase kinase-3 (Homo sapiens) (UniProt P49840+P49841); assay: Inhibition of GSK3 in human A-375 cells assessed as increase Axin2 protein expression level at 20 nM incubated for 0.5 to 8 hrs by western blot analysis; type: cell-based; settings: time 0.5-8 hrs
Summary of the method: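 A375 cells treated for up to 8 h. Lysed on ice for 15 min in 1% Triton X100, 25 mM Tris pH 7.5, 150 mM NaCl, 1 mM EDTA/EGTA with protease/phosphatase inhibitors, then freeze-thawed and sonicated. Equal protein run on 4–20% SDS-PAGE and transferred to nitrocellulose. Primary antibodies at 1:1000 in 1% BSA overnight at 4°C (pGSK3 antibody detects pTyr279-GSK3α/pTyr216-GSK3β). HRP anti-rabbit secondary, chemiluminescent detection.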

[2] = target: T1, Glycogen synthase kinase-3 (Homo sapiens); assay: Inhibition of GSK3 in human A-375 cells assessed as increase in free beta-catenin at 20 nM for 48 hrs by immunoprecipitation analysis; type: cell-based
Summary of the method: (§1)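 Free β-catenin measured as the fraction binding the E-cadherin C-terminus. Lysate (300 μg protein) incubated with 10 μg His-Flag-E-cadherin, then captured overnight at 4°C on anti-FLAG M2 affinity gel. Resin washed 3 times in lysis buffer and eluted in reducing loading buffer. Bound β-catenin detected by immunoblot.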

[3] = target: T1, Glycogen synthase kinase-3 (Homo sapiens); assay: Inhibition of GSK3 in human M14 cells assessed as increase in free beta-catenin at 20 nM for 48 hrs by immunoprecipitation analysis; type: cell-based; summary of the method: as §1
[4] = Antiproliferative activity against human MEXF462 cells harboring BRAF V600E mutation assessed as reduction in cell viability incubated for 72 hrs by CellTitre-Glo assay; type: functional, cell-based; settings: MEXF462, 72 h
Summary of the method: (§2)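 Cells seeded at 2,000 per well and left to adhere overnight. After 24 h, medium was switched to growth medium with 2% FBS. Test agent was added at 0.5 nmol/L to 10 μmol/L for 72 h. Viability was read by CellTiter-Glo luminescence. IC50 came from nonlinear regression sigmoidal dose-response fits.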

SK-MEL-2 = assay: Antiproliferative activity against human SK-MEL-2 cells harboring NRAS Q61R mutation assessed as reduction in cell viability incubated for 72 hrs by CellTitre-Glo assay; type: functional, cell-based; settings: SK-MEL-2, 72 h; summary of the method: as §2
CHL-1 = assay: Antiproliferative activity against human CHL-1 cells assessed as reduction in cell viability incubated for 72 hrs by CellTitre-Glo assay; type: functional, cell-based; settings: CHL-1, 72 h; summary of the method: as §2
[5] = Antiproliferative activity against human MEXF1341 cells harboring NRAS Q61 mutation assessed as reduction in cell viability incubated for 72 hrs by CellTitre-Glo assay; type: functional, cell-based; settings: MEXF1341, 72 h; summary of the method: as §2
[6] = Antiproliferative activity against human MEXF1792 cells harboring NRAS G13D mutation assessed as reduction in cell viability incubated for 72 hrs by CellTitre-Glo assay; type: functional, cell-based; settings: MEXF1792, 72 h; summary of the method: as §2
MEL1102 = assay: Induction of apoptosis in human MEL1102 cells assessed as increase in cleave-PARP protein expression at 5 to 15 nM after 72 hrs by sandwich ELISA analysis; type: functional, cell-based; settings: dose 5-15 nM
Summary of the method: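 Cells were plated at 250,000 per well in 6-well plates and left overnight. Fresh medium containing agent at 5 or 15 nM final was added for 72 h. Cleaved PARP (Asp214) was measured by sandwich ELISA on 50 μg total protein and expressed relative to DMSO-treated cells.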

HCT-116 = assay: Antiproliferative activity against human HCT-116 assessed as reduction in cell viability incubated for 72 hrs by CellTitre-Glo assay; type: functional, cell-based; settings: HCT-116, 72 h; summary of the method: as §2
COLO 205 = assay: Antiproliferative activity against human COLO 205 assessed as reduction in cell viability incubated for 72 hrs by CellTitre-Glo assay; type: functional, cell-based; settings: COLO 205, 72 h; summary of the method: as §2
COLO 320 = assay: Antiproliferative activity against human COLO 320 assessed as reduction in cell viability incubated for 72 hrs by CellTitre-Glo assay; type: functional, cell-based; settings: COLO 320, 72 h; summary of the method: as §2
A549 = assay: Antiproliferative activity against human A549 assessed as reduction in cell viability incubated for 72 hrs by CellTitre-Glo assay; type: functional, cell-based; settings: A549, 72 h; summary of the method: as §2
SK-BR-3 = assay: Antiproliferative activity against human SK-BR-3 assessed as reduction in cell viability incubated for 72 hrs by CellTitre-Glo assay; type: functional, cell-based; settings: SK-BR-3, 72 h; summary of the method: as §2
MDA-MB-231 = assay: Antiproliferative activity against human MDA-MB-231 assessed as reduction in cell viability incubated for 72 hrs by CellTitre-Glo assay; type: functional, cell-based; settings: MDA-MB-231, 72 h; summary of the method: as §2
MDA-MB-468 = assay: Antiproliferative activity against human MDA-MB-468 cells assessed as reduction in cell viability incubated for 72 hrs by CellTitre-Glo assay; type: functional, cell-based; settings: MDA-MB-468, 72 h; summary of the method: as §2
A-375 [7] = assay: Antiproliferative activity against human A-375 cells transfected with beta-catenin shRNA assessed as reduction in cell viability incubated for 72 hrs by CellTitre-Glo assay; type: functional, cell-based
Summary of the method: (§3)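 A375 or M14 cells were transduced with lentiviral shRNA particles (target or control) at MOI 2 with polybrene 8 μg/ml. Puromycin selection at 2 μg/ml began 48 h later, and knockdown was checked by immunoblot. Cells were seeded at 2,000 per well in 2% FBS medium, exposed to agents for 72 h, and read by CellTiter-Glo.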

M14 = assay: Antiproliferative activity against human M14 cells transfected with beta-catenin shRNA assessed as reduction in cell viability incubated for 72 hrs by CellTitre-Glo assay; type: functional, cell-based; summary of the method: as §3
A-375 [8] = assay: Antiproliferative activity against human A-375 cells transfected with GSK3beta shRNA assessed as reduction in cell viability at 4.5 nM incubated for 72 hrs by CellTitre-Glo assay; type: functional, cell-based
A-375 [9] = assay: Antiproliferative activity against human A-375 cells transfected with GSK3alpha shRNA assessed as reduction in cell viability at 4.5 nM incubated for 72 hrs by CellTitre-Glo assay; type: functional, cell-based
[10] = test system: vemurafenib-resistant A-375; assay: Effect on RAS signaling in human vemurafenib-resistant A-375 cells assessed as effect on phosphorylation of MEK at 20 nM measured up to 8 hrs by western blot analysis; type: cell-based
Summary of the method: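 Parental and vemurafenib-resistant A375 cells were treated for up to 8 h. Lysis was on ice in 1% Triton X100, 25 mM Tris pH 7.5, 150 mM NaCl, EDTA/EGTA and protease/phosphatase inhibitors. Proteins were run on 4–20% SDS-PAGE and blotted to nitrocellulose. pMEK antibody was used at 1:1000 overnight at 4°C, with HRP secondary and chemiluminescence detection.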

[11] = Half life in mouse plasma CD1 nu/nu mouse at 5 mg/kg, iv measured up to 120 mins by HPLC/MS analysis; type: ADME, organism-based
Summary of the method: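 Non-tumor-bearing CD1 nu/nu mice were dosed i.v. at 5 mg/kg. Blood was taken by cardiac puncture at 5, 15, 30, 60 and 120 min and centrifuged at 5,000 x g for 10 min. Plasma drug levels were measured by HPLC with mass spectrometry.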

T1 sequence (P49840 whole entry, looked up): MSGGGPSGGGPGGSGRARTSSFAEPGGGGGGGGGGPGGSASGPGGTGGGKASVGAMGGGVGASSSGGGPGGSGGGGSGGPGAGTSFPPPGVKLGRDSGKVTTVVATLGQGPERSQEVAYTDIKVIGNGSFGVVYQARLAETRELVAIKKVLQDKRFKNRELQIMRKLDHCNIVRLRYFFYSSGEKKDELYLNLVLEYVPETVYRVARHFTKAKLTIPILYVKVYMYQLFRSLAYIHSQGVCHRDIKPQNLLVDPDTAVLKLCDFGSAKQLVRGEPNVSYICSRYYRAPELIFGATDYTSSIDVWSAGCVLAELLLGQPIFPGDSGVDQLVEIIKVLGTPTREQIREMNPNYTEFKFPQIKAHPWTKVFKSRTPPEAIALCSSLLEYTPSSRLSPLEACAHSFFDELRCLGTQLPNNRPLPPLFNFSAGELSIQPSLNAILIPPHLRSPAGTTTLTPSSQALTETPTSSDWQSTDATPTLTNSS
T1 sequence (P49841 whole entry, looked up): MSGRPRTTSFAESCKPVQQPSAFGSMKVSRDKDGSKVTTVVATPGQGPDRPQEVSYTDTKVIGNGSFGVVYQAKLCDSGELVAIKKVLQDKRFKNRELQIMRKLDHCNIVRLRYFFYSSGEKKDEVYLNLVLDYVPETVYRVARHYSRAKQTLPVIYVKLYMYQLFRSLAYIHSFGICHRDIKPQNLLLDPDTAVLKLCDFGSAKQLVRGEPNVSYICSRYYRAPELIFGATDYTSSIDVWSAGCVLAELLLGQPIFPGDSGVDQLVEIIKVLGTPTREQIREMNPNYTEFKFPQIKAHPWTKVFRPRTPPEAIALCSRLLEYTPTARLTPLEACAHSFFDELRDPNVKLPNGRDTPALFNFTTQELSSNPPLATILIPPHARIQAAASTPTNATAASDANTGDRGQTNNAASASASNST

SMILES: O=C1NC(=O)C(c2cnc3ccccn23)=C1c1cn2c3c(cc(F)cc13)CN(C(=O)N1CCCCC1)CC2 [LY-2090314]
- inhibition [1]: Active
- inhibition [2]: Active
- inhibition [3]: Active
- IC50 [4]: 12 nM
- IC50 (SK-MEL-2): 6 nM
- IC50 (CHL-1): 110 nM
- IC50 [5]: 8 nM
- IC50 [6]: 46 nM
- Activity (MEL1102): Active
- IC50 (HCT-116): 10500 nM
- IC50 (COLO 205): 11300 nM
- IC50 (COLO 320): > 20000 nM
- IC50 (A549): 9960 nM
- IC50 (SK-BR-3): > 20000 nM
- IC50 (MDA-MB-231): > 20000 nM
- IC50 (MDA-MB-468): 450 nM
- Activity (A-375 [7]): Active
- Activity (M14): Active
- Activity (A-375 [8]): Active
- Activity (A-375 [9]): inactive
- Activity [10]: inactive
- half-life [11]: 36 min

Reference: ChEMBL document CHEMBL5653620, “Activating the Wnt/β-Catenin Pathway for the Treatment of Melanoma--Application of LY2090314, a Novel Selective Inhibitor of Glycogen Synthase Kinase-3” (PLoS One, 2015)
